How the values were obtained:
BRG1/BRM = experiment: Immunoblot for BRG1/BRM and cleaved PARP in degrader-treated neurospheres; assay type: cell-based, human
Method in brief: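 BT869, HSJD-DIPG007 and SU-DIPGXIIIP* neurospheres were collected 24, 48 and 72 h after rising degrader concentrations; SU-DIPGXIIIP* was also collected at 6 h. SU-DIPGXIIIP* gave nuclear extracts; the other two gave whole-cell lysates in NP-40/deoxycholate/SDS buffer with protease and phosphatase inhibitors. Blots were blocked in 5% milk/TBST, then BRG1, BRM, PARP, cleaved PARP, GAPDH and H3 antibodies at 1:1,000 overnight at 4°C, then HRP secondary 1 h at RT, then ECL.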

[1] = tested on: BRG1 binding sites in BT869 (H3.3K27M-glioma) neurospheres; experiment: ATAC-seq chromatin accessibility in drug-treated BT869 neurospheres; assay type: cell-based, human; settings: BT869, 1 μmol/L, 24 and 48 hours
Method in brief: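 BT869 neurospheres were exposed to DMSO or 1 μmol/L BRG1/BRM inhibitor or degrader and collected 24 or 48 h later without FACS enrichment of viable cells. Bulk ATAC-seq was run as two biological replicates, each with two technical replicates. Genes linked to differentially accessible peaks were overlapped with single-cell H3K27M glioma metaprograms.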

[2] = Pharmacokinetic study, drug in plasma and brain after intraperitoneal dose; assay type: in vivo, CD1 mice; settings: after intraperitoneal administration, mass spectrometry
Method in brief: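 Female CD1 mice, three per time point, received a single i.p. dose of test compound in 10% hydroxypropyl β-cyclodextrin in sterile water. Plasma and brain were collected at 30 min, 2 h and 4 h and quantified by LC/MS-MS. Parameters came from a noncompartmental model.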

BRG1 = BRG1 (Homo sapiens, UniProt P51532); experiment: SILAC quantitative proteomics in BT869 neurospheres; assay type: cell-based; settings: BT869, 1 μmol/L, 2 days of treatment
Method in brief: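 BT869 cells were SILAC-labelled for 5 passages in custom TSM medium with heavy (13C615N2 lysine, 13C615N4 arginine) or light amino acids; incorporation was >95%. Cells (1.5 × 106) were seeded 1 day ahead, then given DMSO (light) or 1 μmol/L degrader (heavy) for 48 h. Lysis was in RIPA with protease inhibitors, benzonase and 1 mmol/L DTT. BCA-matched lysates were mixed 1:1. Significance came from a heteroscedastic two-tailed t test.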

[3] = tested on: BT869 (H3.3K27M-glioma) subcutaneous tumors; experiment: Subcutaneous xenograft, BT869; assay type: in vivo, NSG mice
Method in brief: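 Female NSG mice aged about 6–8 weeks were implanted with BT869 cells, 3 × 10^6 in PBS/Matrigel, into the right flank. Groups of 10 received the degrader at 50 mg/kg i.p. daily or vehicle for up to 60 days. BRG1 immunostaining was scored as nuclear DAB OD mean.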

[4] = tested on: SW-13 BRG1/BRM-deficient adrenocortical carcinoma cell line; experiment: Cell viability in BRG1/BRM-deficient control cell line; assay type: cell-based; settings: Homo sapiens, SW13
Method in brief: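 SW-13 cells were dosed with test compound at 24 and 96 h after plating, across 10 nmol/L to 10 μmol/L. Viability was read by CellTiter-Glo 7 days after drug exposure. Concentrations were log10-transformed and responses normalized to DMSO controls. Log IC50 was interpolated from a variable-slope least-squares fit.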

[5] = Plasma level after a single subcutaneous injection; assay type: in vivo; settings: single subcutaneous injection of 50 mg/kg
[6] = Kinetic solubility analysis; assay type: physicochemical; settings: PBS, pH 7.4, aqueous buffer, kinetic from dmso stock
Method in brief: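 Test compound as a 10 mmol/L DMSO stock was diluted into 50 mmol/L PBS, pH 7.4, to a final 200 μmol/L. This was done in the lower chamber of filter vials by a contract laboratory.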

Sequence of BRG1 (P51532 whole entry): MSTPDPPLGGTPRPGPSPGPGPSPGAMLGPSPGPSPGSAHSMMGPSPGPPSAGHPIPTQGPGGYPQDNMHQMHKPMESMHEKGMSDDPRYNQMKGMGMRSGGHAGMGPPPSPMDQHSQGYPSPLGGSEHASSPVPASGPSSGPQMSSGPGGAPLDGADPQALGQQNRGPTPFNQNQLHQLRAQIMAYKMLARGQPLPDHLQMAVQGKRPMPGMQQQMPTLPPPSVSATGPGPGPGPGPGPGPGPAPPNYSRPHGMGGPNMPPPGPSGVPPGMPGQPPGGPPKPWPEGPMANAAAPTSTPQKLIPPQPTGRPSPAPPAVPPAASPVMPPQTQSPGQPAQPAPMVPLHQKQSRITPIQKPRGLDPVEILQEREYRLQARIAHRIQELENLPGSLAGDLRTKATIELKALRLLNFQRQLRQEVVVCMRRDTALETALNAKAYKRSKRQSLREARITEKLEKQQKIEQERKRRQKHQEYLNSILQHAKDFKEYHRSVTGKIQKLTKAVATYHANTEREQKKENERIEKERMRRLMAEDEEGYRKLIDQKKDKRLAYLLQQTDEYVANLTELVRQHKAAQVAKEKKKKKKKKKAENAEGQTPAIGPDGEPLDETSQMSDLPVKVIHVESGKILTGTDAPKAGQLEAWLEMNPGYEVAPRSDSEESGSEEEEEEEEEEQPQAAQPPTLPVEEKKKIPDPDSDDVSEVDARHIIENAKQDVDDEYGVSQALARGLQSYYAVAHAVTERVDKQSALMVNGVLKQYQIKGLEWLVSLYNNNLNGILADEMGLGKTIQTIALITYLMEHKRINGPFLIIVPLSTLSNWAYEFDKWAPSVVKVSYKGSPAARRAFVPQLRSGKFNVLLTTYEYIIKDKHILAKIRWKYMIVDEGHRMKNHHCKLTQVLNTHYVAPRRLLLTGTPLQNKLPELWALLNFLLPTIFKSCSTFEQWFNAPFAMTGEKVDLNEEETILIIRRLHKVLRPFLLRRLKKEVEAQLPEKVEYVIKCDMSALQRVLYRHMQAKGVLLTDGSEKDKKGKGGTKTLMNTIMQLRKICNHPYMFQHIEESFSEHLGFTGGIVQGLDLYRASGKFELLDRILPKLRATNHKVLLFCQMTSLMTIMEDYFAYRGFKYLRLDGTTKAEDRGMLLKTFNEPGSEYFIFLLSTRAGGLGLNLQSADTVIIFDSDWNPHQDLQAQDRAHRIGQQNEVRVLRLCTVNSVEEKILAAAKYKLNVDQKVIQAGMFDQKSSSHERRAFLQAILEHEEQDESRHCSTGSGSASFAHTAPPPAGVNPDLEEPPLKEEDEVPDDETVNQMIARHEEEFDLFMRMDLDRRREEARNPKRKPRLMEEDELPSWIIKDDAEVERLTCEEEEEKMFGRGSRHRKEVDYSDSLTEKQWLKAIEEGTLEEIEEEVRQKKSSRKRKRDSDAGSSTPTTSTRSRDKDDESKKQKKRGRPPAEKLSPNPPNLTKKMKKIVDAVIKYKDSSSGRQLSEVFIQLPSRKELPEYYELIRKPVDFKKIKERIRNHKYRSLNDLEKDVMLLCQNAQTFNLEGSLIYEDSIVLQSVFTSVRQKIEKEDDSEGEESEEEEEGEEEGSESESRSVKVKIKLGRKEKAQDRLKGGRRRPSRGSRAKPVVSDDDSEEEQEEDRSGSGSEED

Compound | Time to degradation of BRG1/BRM (BRG1/BRM; SU-DIPGXIIIP* cells) | Lowest concentration degrading BRG1/BRM (BRG1/BRM; SU-DIPGXIIIP* cells, 6 hours) | DNA accessibility at BRG1 binding sites (ATAC-seq) [1] | Blood–brain barrier penetrance [2] | Proteins degraded (SILAC) (BRG1) | Degradation of BRG1 in treated tumors ([3]; BT869 s.c., 50 mg/kg i.p. daily, versus vehicle) | Body weight and toxic effects (plasma, liver, spleen) ([3]; mice treated for 45 days, Compound 14 20 mg/kg i.p. daily, JQ-dS-4 50 mg/kg i.p. daily) | Time to complete degradation of BRG1/BRM (BRG1/BRM; BT869 cells) | Time to complete degradation of BRG1/BRM (BRG1/BRM; HSJD-DIPG007 cells) | Time to complete degradation of BRG1/BRM (BRG1/BRM; SU-DIPGXIIIP* cells) | IC50 [4] | Plasma levels [5] | Plasma levels ([5]; converted from ng/mL) | solubility at 24 h [6]
Cc1ncsc1-c1ccc([C@H](C)NC(=O)[C@@H]2C[C@@H](O)CN2C(=O)[C@@H](NC(=O)CN2CCN(c3cc(-c4ccccc4O)nnc3N)CC2)C(C)(C)C)cc1 [AU-15330, reference compound] | ≤ 6 h | 500 nmol/L | decrease in DNA accessibility at BRG1 binding sites |  |  |  |  |  |  |  |  |  |  | 
O=C1CCC(N2C(=O)c3cccc(NCCCCNC(=O)c4cccc(C#Cc5cc(NC(=O)Nc6ccnc(Cl)c6)ccn5)c4)c3C2=O)C(=O)N1 (stereo not drawn) [JQ-dS-4, 3-((4-(3-(2-chloropyridin-4-yl)ureido)pyridin-2-yl)ethynyl)-N-(4-((2-(2,6-dioxopiperidin-3-yl)-1,3-dioxoisoindolin-4-yl)amino)butyl)benzamide] |  |  | decrease in DNA accessibility at BRG1 binding sites | limited penetration into brain tissue | BRG1 was one of the top significant proteins degraded | negligible degradation of BRG1 | did not observe any significant changes in body weight or toxic effects | 48 h | 72 h | 72 h | 6 µM | 240 ng/mL | ~300 nM | < 1.56 µM

Source: publication PMC9716260 (Cancer Discovery, 2022)
